Results published in ChEMBL document CHEMBL4699648, “Discovery of Potent and Brain-Penetrant GPR52 Agonist that Suppresses Psychostimulant Behavior” (J Med Chem, 2020).
Calls of active or inactive are those of the source. The calls are words filed in the database; no cut-off is given here.

How the values were obtained:
[1] = Drug level in Sprague-Dawley rat brain at 10 mg/kg, iv after 1 hr; assay type: ADME, organism-based; conditions: read-out: Drug uptake
In short: (§1)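 Male Sprague Dawley rats, 200–250 g, n = 3, were given a single 10 mg/kg IV dose in 10% DMSO/90% HP-β-CD vehicle. Brain and jugular-vein plasma (K₂EDTA, centrifuged at 4 °C) were collected 0.25 and 1 h post-dose and stored at −20 °C. Drug concentration was measured in each and the brain/plasma ratio derived. Values are mean ± SEM of biological triplicates.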

D(2) dopamine receptor = D(2) dopamine receptor (Homo sapiens, UniProt P14416); test: Binding affinity to DRD2 (unknown origin) assessed as inhibition of ligand binding
[2] = biological target: Muscarinic acetylcholine receptor M5 (Homo sapiens, UniProt P08912); test: Binding affinity to M5 receptor (unknown origin) assessed as inhibition of ligand binding
[3] = biological target: Beta-2 adrenergic receptor (Homo sapiens, UniProt P07550); test: Binding affinity to beta2 adrenergic receptor (unknown origin) assessed as inhibition of ligand binding
[4] = biological target: 5-hydroxytryptamine receptor 1E (Homo sapiens, UniProt P28566); test: Binding affinity to 5-HT1E (unknown origin) assessed as inhibition of ligand binding
[5] = Volume of distribution at steady state in Sprague-Dawley rat at 10 mg/kg, iv mesured up to 24 hrs; assay type: ADME, organism-based; conditions: in vivo
In short: (§2)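 Male Sprague Dawley rats, 200–250 g, n = 3 per group, were dosed at 10 mg/kg IV or 20 mg/kg PO in 10% DMSO/90% HP-β-CD. Jugular plasma was sampled from 0.08 (IV) or 0.25 (PO) to 24 h. Non-compartmental analysis gave t1/2 = 0.693/λ, AUC by linear trapezoid extrapolated to infinity, Vss after IV, and absolute F. Mean ± SEM.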

[6] = biological target: 5-hydroxytryptamine receptor 5A (Homo sapiens, UniProt P47898); test: Binding affinity to 5-HT5A (unknown origin) assessed as inhibition of ligand binding
[7] = Ratio of drug level in brain to plasma of Sprague-Dawley rat at 10 mg/kg, iv after 1 hr; assay type: ADME, organism-based; in short: as §1
[8] = Oral bioavailability in Sprague-Dawley rat at 20 mg/kg mesured up to 24 hrs; assay type: ADME, organism-based; conditions: in vivo; in short: as §2
[9] = Cmax in Sprague-Dawley rat at 10 mg/kg, iv mesured up to 24 hrs; assay type: ADME, organism-based; design: route intravenous, dose 10 mg/kg, time <=24; conditions: in vivo
In short: (§3)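 Male Sprague-Dawley rats (200–250 g, n = 3/group), dosed IV 10 mg/kg or PO 20 mg/kg in 10% DMSO/90% HP-β-CD. Jugular blood into K2EDTA at 0.08 (IV only), 0.25, 0.5, 1, 2, 4, 8, 24 h; plasma by centrifugation at 4 °C, stored −20 °C. Non-compartmental analysis; Cmax read from profile, AUC by linear trapezoidal rule extrapolated to infinity; mean ± SEM.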

[10] = biological target: Alpha-2A adrenergic receptor (Homo sapiens, UniProt P08913); test: Binding affinity to alpha2A receptor (unknown origin) assessed as inhibition of ligand binding
[11] = biological target: Alpha-1A adrenergic receptor (Homo sapiens, UniProt P35348); test: Binding affinity to alpha1A receptor (unknown origin) assessed as inhibition of ligand binding
[12] = biological target: 5-hydroxytryptamine receptor 1B (Homo sapiens, UniProt P28222); test: Binding affinity to 5-HT1B (unknown origin) assessed as inhibition of ligand binding
[13] = biological target: 5-hydroxytryptamine receptor 2B (Homo sapiens, UniProt P41595); test: Binding affinity to 5-HT2B (unknown origin) assessed as inhibition of ligand binding
[14] = biological target: 5-hydroxytryptamine receptor 7 (Homo sapiens, UniProt P34969); test: Binding affinity to 5-HT7A (unknown origin) assessed as inhibition of ligand binding
D(1A) dopamine receptor = D(1A) dopamine receptor (Homo sapiens, UniProt P21728); test: Binding affinity to DRD1 (unknown origin) assessed as inhibition of ligand binding
[15] = biological target: Beta-1 adrenergic receptor (Homo sapiens, UniProt P08588); test: Binding affinity to beta1 adrenergic receptor (unknown origin) assessed as inhibition of ligand binding
[16] = biological target: Muscarinic acetylcholine receptor M2 (Homo sapiens, UniProt P08172); test: Binding affinity to M2 receptor (unknown origin) assessed as inhibition of ligand binding
[17] = biological target: Muscarinic acetylcholine receptor M1 (Homo sapiens, UniProt P11229); test: Binding affinity to M1 receptor (unknown origin) assessed as inhibition of ligand binding
[18] = Cmax in Sprague-Dawley rat at 20 mg/kg, po mesured up to 24 hrs; assay type: ADME, organism-based; design: route oral, dose 20 mg/kg, time <=24; conditions: in vivo; in short: as §3
Mus musculus [19] = test: Antipsychotic-like activity in C57/BL6 mouse assessed as reduction in horizontal activity at 3 to 10 mg/kg, ip measured after 30 mins; assay type: functional, organism-based; conditions: dose mg/kg 3-10, time 30.0 min
In short: (§4)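 Naïve male C57/BL6 mice (24–31 g, ~60 days), handled and habituated to activity monitors beforehand; n = 12/dose (11 at 1 mg/kg after outlier exclusion). Vehicle or 0.3, 1, 3, 10 mg/kg IP, then automated horizontal activity monitored 30 min; amphetamine 3 mg/kg IP followed, with monitoring for 90 min. One-way ANOVA with Dunnett's comparisons vs vehicle; mean ± SEM; blinded dosing.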

D(3) dopamine receptor = D(3) dopamine receptor (Homo sapiens, UniProt P35462); test: Binding affinity to DRD3 (unknown origin) assessed as inhibition of ligand binding
[20] = biological target: Kappa-type opioid receptor (Homo sapiens, UniProt P41145); test: Binding affinity to KOR (unknown origin) assessed as inhibition of ligand binding
[21] = biological target: Muscarinic acetylcholine receptor M3 (Homo sapiens, UniProt P20309); test: Binding affinity to M3 receptor (unknown origin) assessed as inhibition of ligand binding
[22] = biological target: 5-hydroxytryptamine receptor 1A (Homo sapiens, UniProt P08908); test: Binding affinity to 5-HT1A (unknown origin) assessed as inhibition of ligand binding
Mu-type opioid receptor = Mu-type opioid receptor (Homo sapiens, UniProt P35372); test: Binding affinity to MOR (unknown origin) assessed as inhibition of ligand binding
Histamine H2 receptor = Histamine H2 receptor (Homo sapiens, UniProt P25021); test: Binding affinity to HRH2 (unknown origin) assessed as inhibition of ligand binding
[23] = Clearance in Sprague-Dawley rat at 10 mg/kg, iv mesured up to 24 hrs; assay type: ADME, organism-based; conditions: in vivo; in short: as §3
Histamine H1 receptor = Histamine H1 receptor (Homo sapiens, UniProt P35367); test: Binding affinity to HRH1 (unknown origin) assessed as inhibition of ligand binding
D(4) dopamine receptor = D(4) dopamine receptor (Homo sapiens, UniProt P21917); test: Binding affinity to DRD4 (unknown origin) assessed as inhibition of ligand binding
hERG (KCNH2) = hERG (KCNH2) (Homo sapiens, UniProt Q12809); test: Binding affinity to human ERG assessed as inhibition of ligand binding at 10 uM relative to control
HEK293 = test: Effect on cAMP levels in HEK293 cells at 0.1 nM to 10000 nM incubated for 15 mins by Glosensor cAMP assay; assay type: functional, cell-based; conditions: Homo sapiens, dose nM 0.1-10000, time […]
In short: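 HEK293 cells were transiently co-transfected with human GPR52 and the 22F Glosensor cAMP reporter. After 18 h they were seeded on poly-L-lysine, then equilibrated 2 h at room temperature in the dark in 1% Glosensor reagent/HBSS/20 mM HEPES. Cells were treated 15 min with a twelve-point series, and luminescence was read.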

[24] = biological target: 5-hydroxytryptamine receptor 2A (Homo sapiens, UniProt P28223); test: Binding affinity to 5-HT2A (unknown origin) assessed as inhibition of ligand binding
[25] = biological target: Muscarinic acetylcholine receptor M4 (Homo sapiens, UniProt P08173); test: Binding affinity to M4 receptor (unknown origin) assessed as inhibition of ligand binding
[26] = biological target: 5-hydroxytryptamine receptor 6 (Homo sapiens, UniProt P50406); test: Binding affinity to 5-HT6 (unknown origin) assessed as inhibition of ligand binding
[27] = biological target: Sodium-dependent dopamine transporter (Homo sapiens, UniProt Q01959); test: Binding affinity to DAT (unknown origin) assessed as inhibition of ligand binding
[28] = Drug level in Sprague-Dawley rat plasma at 10 mg/kg, iv after 1 hr; assay type: ADME, organism-based; in short: as §1
[29] = AUC (0 to infinity) in Sprague-Dawley rat at 10 mg/kg, iv mesured up to 24 hrs; assay type: ADME, organism-based; design: route intravenous, dose 10 mg/kg, time <=24; conditions: in vivo; in short: as §3
D(1B) dopamine receptor = D(1B) dopamine receptor (Homo sapiens, UniProt P21918); test: Binding affinity to DRD5 (unknown origin) assessed as inhibition of ligand binding
[30] = AUC (0 to infinity) in Sprague-Dawley rat at 20 mg/kg, po mesured up to 24 hrs; assay type: ADME, organism-based; design: route oral, dose 20 mg/kg, time <=24; conditions: in vivo; in short: as §3
[31] = biological target: Voltage-gated inwardly rectifying potassium channel KCNH2 (Homo sapiens, UniProt Q12809); test: Binding affinity to human ERG assessed as inhibition of ligand binding
[32] = biological target: Alpha-1B adrenergic receptor (Homo sapiens, UniProt P35368); test: Binding affinity to alpha1B receptor (unknown origin) assessed as inhibition of ligand binding
Mus musculus [33] = test: Antipsychotic-like activity in C57/BL6 mouse assessed as reduction in amphetamine-evoked hyperactivity by measuring horizontal activity at 0.3 to 10 mg/kg, ip dosed 30 mins before amphetamine challenge and measured for 90 mins; assay type: functional, organism-based; conditions: dose mg/kg 0.3-10, time […]; in short: as §4
[34] = Volume of distribution at steady state in Sprague-Dawley rat at 20 mg/kg, po mesured up to 24 hrs; assay type: ADME, organism-based; conditions: in vivo
[35] = biological target: 5-hydroxytryptamine receptor 3A (Homo sapiens, UniProt P46098); test: Binding affinity to 5-HT3 (unknown origin) assessed as inhibition of ligand binding
Homo sapiens = organism: Homo sapiens; test: Binding affinity to GABAA receptor (unknown origin) assessed as inhibition of ligand binding at 10 uM relative to control
[36] = biological target: 5-hydroxytryptamine receptor 2C (Homo sapiens) (UniProt P28335); test: Binding affinity to 5-HT2C (unknown origin) assessed as inhibition of ligand binding at 10 uM relative to control
[37] = Binding affinity to GABAA receptor (unknown origin) assessed as inhibition of ligand binding; design: species or system Homo sapiens
[38] = biological target: 5-hydroxytryptamine receptor 1D (Homo sapiens, UniProt P28221); test: Binding affinity to 5-HT1D (unknown origin) assessed as inhibition of ligand binding

Chain of Muscarinic acetylcholine receptor M1 (P11229 whole entry): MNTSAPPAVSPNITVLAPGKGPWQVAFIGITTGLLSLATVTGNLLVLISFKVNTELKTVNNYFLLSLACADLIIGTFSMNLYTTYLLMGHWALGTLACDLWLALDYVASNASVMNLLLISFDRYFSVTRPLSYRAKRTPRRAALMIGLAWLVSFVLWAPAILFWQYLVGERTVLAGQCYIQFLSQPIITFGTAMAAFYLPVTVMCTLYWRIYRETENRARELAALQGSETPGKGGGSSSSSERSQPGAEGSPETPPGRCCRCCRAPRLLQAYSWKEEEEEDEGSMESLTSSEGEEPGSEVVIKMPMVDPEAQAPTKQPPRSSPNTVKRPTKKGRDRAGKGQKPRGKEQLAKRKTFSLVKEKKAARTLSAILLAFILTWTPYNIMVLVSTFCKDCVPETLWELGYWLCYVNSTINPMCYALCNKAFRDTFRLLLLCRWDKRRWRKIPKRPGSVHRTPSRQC
Chain of Muscarinic acetylcholine receptor M3 (P20309 whole entry): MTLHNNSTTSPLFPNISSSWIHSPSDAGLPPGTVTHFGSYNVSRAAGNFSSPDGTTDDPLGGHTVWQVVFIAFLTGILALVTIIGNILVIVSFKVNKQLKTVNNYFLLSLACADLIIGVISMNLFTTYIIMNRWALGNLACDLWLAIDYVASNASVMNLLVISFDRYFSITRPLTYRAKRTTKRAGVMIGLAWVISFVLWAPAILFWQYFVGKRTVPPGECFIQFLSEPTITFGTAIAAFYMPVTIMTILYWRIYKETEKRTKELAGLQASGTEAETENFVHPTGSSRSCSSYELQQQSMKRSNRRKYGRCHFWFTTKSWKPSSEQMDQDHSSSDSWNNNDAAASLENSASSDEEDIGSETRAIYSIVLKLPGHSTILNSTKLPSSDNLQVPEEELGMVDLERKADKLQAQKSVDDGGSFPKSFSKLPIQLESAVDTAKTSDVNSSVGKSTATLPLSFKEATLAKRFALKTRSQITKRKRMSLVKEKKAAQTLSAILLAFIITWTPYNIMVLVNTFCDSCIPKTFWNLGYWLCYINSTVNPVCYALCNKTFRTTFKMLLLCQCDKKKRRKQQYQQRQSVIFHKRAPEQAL
Chain of Sodium-dependent dopamine transporter (Q01959 whole entry): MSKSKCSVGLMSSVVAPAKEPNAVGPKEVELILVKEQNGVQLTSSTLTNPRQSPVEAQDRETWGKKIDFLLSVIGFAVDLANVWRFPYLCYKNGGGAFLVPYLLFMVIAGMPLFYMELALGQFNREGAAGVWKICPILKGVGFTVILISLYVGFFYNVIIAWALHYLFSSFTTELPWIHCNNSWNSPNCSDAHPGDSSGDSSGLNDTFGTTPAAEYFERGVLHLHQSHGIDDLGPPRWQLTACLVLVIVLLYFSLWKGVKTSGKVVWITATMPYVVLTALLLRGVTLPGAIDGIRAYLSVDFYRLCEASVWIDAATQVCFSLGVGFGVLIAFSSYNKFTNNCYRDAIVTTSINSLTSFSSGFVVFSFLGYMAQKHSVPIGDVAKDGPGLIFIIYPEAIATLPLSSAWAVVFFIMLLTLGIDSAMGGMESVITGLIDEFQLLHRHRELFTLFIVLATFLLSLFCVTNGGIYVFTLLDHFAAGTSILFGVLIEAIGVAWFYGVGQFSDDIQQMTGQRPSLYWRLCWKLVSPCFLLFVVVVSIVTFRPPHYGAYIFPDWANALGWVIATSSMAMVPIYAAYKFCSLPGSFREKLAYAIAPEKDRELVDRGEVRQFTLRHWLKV
Chain of 5-hydroxytryptamine receptor 6 (P50406 whole entry): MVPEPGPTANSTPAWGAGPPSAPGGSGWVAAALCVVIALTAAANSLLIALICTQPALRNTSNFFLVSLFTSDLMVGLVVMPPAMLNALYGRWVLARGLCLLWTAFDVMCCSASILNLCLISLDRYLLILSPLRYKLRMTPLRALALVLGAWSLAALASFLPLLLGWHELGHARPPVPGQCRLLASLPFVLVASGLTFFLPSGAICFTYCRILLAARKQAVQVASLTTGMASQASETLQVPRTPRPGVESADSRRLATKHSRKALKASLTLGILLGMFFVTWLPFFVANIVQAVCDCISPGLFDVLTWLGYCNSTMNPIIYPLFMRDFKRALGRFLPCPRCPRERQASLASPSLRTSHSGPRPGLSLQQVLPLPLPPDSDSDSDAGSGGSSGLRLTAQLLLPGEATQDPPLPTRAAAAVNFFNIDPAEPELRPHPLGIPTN
Chain of Muscarinic acetylcholine receptor M4 (P08173 whole entry): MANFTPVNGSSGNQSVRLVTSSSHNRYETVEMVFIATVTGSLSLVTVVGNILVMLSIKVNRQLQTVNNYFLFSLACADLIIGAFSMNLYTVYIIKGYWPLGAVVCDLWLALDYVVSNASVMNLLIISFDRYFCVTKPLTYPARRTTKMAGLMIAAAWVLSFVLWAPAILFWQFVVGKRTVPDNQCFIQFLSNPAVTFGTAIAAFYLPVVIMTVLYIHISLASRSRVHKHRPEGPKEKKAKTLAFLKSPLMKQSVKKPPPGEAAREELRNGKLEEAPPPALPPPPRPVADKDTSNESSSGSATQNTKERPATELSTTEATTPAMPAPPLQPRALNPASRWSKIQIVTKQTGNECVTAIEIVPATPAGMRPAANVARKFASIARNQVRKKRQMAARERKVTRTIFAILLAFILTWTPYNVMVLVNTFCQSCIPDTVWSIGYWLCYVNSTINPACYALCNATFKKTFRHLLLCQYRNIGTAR
Chain of 5-hydroxytryptamine receptor 3A (P46098 whole entry): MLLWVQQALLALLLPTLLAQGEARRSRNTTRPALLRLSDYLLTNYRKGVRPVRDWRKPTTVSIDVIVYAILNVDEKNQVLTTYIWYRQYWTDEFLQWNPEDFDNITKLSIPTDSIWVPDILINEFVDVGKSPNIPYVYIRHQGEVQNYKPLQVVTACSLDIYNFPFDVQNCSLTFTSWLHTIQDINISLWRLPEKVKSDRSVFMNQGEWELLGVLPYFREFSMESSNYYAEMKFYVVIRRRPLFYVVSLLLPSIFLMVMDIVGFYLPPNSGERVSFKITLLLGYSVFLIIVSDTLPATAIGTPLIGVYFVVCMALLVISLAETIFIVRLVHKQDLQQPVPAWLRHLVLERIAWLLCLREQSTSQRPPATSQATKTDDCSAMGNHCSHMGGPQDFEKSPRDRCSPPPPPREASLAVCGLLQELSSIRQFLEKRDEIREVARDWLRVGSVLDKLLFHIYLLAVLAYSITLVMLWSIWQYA
Chain of Beta-1 adrenergic receptor (P08588 whole entry): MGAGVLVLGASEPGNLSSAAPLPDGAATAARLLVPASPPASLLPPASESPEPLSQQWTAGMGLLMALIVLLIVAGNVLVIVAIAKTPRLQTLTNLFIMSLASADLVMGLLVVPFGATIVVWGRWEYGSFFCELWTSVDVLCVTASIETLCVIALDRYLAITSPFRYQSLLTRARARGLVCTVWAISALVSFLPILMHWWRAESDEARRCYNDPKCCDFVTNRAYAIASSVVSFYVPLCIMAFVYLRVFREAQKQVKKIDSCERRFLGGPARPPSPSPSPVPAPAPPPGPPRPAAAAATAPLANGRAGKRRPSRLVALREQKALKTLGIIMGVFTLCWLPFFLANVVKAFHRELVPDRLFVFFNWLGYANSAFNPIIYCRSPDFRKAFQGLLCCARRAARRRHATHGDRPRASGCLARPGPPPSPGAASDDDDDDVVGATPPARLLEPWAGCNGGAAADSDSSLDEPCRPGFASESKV
Chain of Alpha-2A adrenergic receptor (P08913 whole entry): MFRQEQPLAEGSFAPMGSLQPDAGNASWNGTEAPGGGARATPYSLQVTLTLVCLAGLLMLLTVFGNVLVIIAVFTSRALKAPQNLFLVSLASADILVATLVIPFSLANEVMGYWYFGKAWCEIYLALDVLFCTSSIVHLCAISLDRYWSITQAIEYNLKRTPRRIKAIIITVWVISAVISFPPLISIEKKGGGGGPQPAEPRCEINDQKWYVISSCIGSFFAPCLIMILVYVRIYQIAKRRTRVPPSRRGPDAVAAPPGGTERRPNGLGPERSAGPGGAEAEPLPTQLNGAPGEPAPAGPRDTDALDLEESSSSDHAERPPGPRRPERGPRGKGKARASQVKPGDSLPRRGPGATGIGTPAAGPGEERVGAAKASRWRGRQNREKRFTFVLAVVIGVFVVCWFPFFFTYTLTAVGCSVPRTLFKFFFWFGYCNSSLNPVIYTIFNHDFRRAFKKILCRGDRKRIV
Chain of Alpha-1B adrenergic receptor (P35368 whole entry): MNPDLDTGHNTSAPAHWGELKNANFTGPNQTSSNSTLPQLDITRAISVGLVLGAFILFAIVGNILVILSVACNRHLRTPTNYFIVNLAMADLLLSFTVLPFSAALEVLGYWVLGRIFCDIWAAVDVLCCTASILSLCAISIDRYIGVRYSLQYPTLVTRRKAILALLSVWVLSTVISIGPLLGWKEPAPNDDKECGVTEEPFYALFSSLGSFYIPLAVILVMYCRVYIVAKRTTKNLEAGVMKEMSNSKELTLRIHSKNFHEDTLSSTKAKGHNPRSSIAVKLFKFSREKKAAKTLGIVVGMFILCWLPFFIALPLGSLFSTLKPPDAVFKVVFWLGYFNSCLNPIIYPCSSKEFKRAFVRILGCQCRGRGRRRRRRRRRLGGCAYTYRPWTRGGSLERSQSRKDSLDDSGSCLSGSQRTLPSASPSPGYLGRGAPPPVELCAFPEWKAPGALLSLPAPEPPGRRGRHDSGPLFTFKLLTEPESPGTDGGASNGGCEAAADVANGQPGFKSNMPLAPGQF
Chain of Histamine H2 receptor (P25021 whole entry): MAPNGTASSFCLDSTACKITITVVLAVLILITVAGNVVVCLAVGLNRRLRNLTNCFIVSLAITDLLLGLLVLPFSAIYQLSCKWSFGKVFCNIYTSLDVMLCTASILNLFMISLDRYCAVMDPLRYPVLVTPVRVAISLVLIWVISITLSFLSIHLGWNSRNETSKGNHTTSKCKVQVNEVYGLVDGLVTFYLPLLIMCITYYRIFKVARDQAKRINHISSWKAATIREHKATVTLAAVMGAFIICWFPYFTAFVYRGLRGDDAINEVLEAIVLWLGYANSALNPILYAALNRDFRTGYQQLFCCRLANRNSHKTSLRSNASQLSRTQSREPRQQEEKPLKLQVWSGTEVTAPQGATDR

- concentration at 1 h [1]: 1010 ng/g
- Ki (D(2) dopamine receptor): Not Active
- Ki [2]: Not Active
- Ki [3]: Not Active
- Ki [4]: Not Active
- Vdss [5]: 1.5 L/kg
- Ki [6]: Not Active
- BPR [7]: 0.39
- bioavailability [8]: 76%
- Cmax [9]: 6726 ng/mL
- Ki [10]: Not Active
- Ki [11]: Not Active
- Ki [12]: Not Active
- Ki [13]: Not Active
- Ki [14]: Not Active
- Ki (D(1A) dopamine receptor): Not Active
- Ki [15]: Not Active
- Ki [16]: Not Active
- Ki [17]: Not Active
- Cmax [18]: 3407 ng/mL
- Ki (D(3) dopamine receptor): Not Active
- Ki [20]: Not Active
- Ki [21]: Not Active
- Ki [22]: Not Active
- Ki (Mu-type opioid receptor): Not Active
- Ki (Histamine H2 receptor): Not Active
- CL [23]: 18.3 mL/min/kg
- Ki (Histamine H1 receptor): Not Active
- Ki (D(4) dopamine receptor): Not Active
- Ki [24]: Not Active
- Ki [25]: Not Active
- Ki [26]: Not Active
- Ki [27]: Not Active
- concentration at 1 h [28]: 2590 ng/g
- AUC [29]: 9030 ng·h/mL
- Ki (D(1B) dopamine receptor): Not Active
- AUC [30]: 13749 ng·h/mL
- Ki [32]: Not Active
- Vdss [34]: 5.5 L/kg
- Ki [35]: Not Active
- inhibition (Homo sapiens): 5.98%
- inhibition [36]: 52.6%
- Ki [37]: Not Active
- Ki [38]: Not Active
SMILES: O=C(NCCO)c1cccc2c1CCN2c1cc(Cc2cc(F)cc(C(F)(F)F)c2)ncn1
- Activity (Mus musculus [19]): Active
- inhibition at 10 µM (hERG (KCNH2)): 11%
- Activity (HEK293): inactive
- Ki [31]: Not Active
- Activity (Mus musculus [33]): Dose-dependent effect
